Results from different studies.
Each line is one published result; the experiments were not run side by side.
CDK9 with cyclin T1: Cyclin-dependent kinase 9, with cyclin T1 (CDK9, Homo sapiens, UniProt P50750)
CDK9: Cyclin-dependent kinase 9 (CDK9, Homo sapiens, UniProt P50750)
CDK9 with cyclin K: Cyclin-dependent kinase 9, with cyclin K (CDK9, Homo sapiens, UniProt P50750)

| SMILES | target | read-out | mode | method | concentration | endpoint | value |
| --- | --- | --- | --- | --- | --- | --- | --- |
| Cc1cc(NC(=O)c2cccc3cc(-c4cccc5[nH]nc(N)c45)ccc23)ccc1F | CDK9 with cyclin T1 | enzyme activity | inhibitor | – | 0.1 µM | activity vs control | 106% |
| Cc1cc(NC(=O)c2cccc(S(F)(F)(F)(F)F)c2)cc(-n2ccn3nc(-c4cccnc4)cc23)c1 | CDK9 | cell-free assay | – | competition with immobilised ligand | 1 µM | remaining binding | 100% |
| CCN(CC)c1ccc(C2=NNC(=O)CC2C)cc1[N+](=O)[O-] (centres unmarked) | CDK9 with cyclin T1 | enzyme activity | inhibitor | – | 10 µM | remaining activity | 105% |
| O=C1Nc2ccc(Cl)cc2C1=Cc1cc(Cl)c(O)c(Cl)c1 | CDK9 with cyclin T1 | cell-free assay | – | – | 0.5 µM | remaining signal | 95.2% |
| Cc1cc(-n2nc(Cc3cc(F)cc(C(F)(F)F)c3)nc2C)ccc1C(N)=O | CDK9 | cell-free assay | – | competition with immobilised ligand | 1 µM | remaining binding | 100% |
| Cc1ccc(Nc2nccc(N(C)c3ccc4c(C)n(C)nc4c3)n2)cc1S(N)(=O)=O | CDK9 with cyclin T1 | enzyme activity | inhibitor | – | 0.5 µM | remaining activity | 91.5% |
| CN(C)C1CCN(CC#Cc2nn(C3CCCC3)c3nc(NCc4ccccc4)ncc23)C1 (centres unmarked) | CDK9 with cyclin T1 | enzyme activity | inhibitor | FRET | 10 µM | inhibition | -12% |
| N#CCCc1ccc2c(c1)-c1[nH]c3ccc([N+](=O)[O-])cc3c1CC(=O)N2 | CDK9 with cyclin K | cell-free assay | – | – | 0.5 µM | remaining signal | 23.7% |
| C=CC(=O)Nc1cc(Nc2nccc(Nc3cc(Cl)c(F)cc3C(C)(C)O)n2)c(OC)cc1N1CC[C@@H](N(C)C)C1 | CDK9 with cyclin T1 | enzyme activity | inhibitor | – | 1 µM | inhibition | 10% |
| Cc1ccc(NC(=O)c2ccc(C)c(C(F)(F)F)c2)cc1C#Cc1nn(C2CCC(O)CC2)c2ncnc(N)c12 (centres unmarked) | CDK9 with cyclin T1 | cell-free assay | – | – | 10 µM | remaining signal | 113% |
| Cc1ccc(C(=O)NCc2ccsc2)cc1C#Cc1cn(C(C)C)c2ncnc(N)c12 | CDK9 with cyclin T1 | enzyme activity | inhibitor | – | 1 µM | activity vs control | 93% |
| Cc1cnc(NC2CCOCC2)nc1-n1cnc(C(=O)NC(CN)c2cc(F)cc(Cl)c2)c1 (centres unmarked) | CDK9 with cyclin T1 | enzyme activity | inhibitor | radiometric | 1 µM | remaining activity | 46% |
| c1ccc(N2CCN(Cc3nc4ccccc4[nH]3)CC2)nc1 | CDK9 | binding | – | competition with immobilised ligand | 1 µM | remaining binding | 100% |
| CCN(CC)CCNC(=O)c1c(C)[nH]c(/C=C2\C(=O)Nc3ccc(F)cc32)c1C | CDK9 with cyclin T1 | enzyme activity | inhibitor | – | 0.3 µM | inhibition | -7% |
| COc1cc(/C=C/C(=O)CC(=O)/C=C/c2ccc(O)c(OC)c2)ccc1O | CDK9 with cyclin T1 | enzyme activity | inhibitor | – | 1 µM | activity vs control | 88% |
| CC(C)(C)c1nc2c(s1)c1nc(N)ncc1c1ccc(NS(=O)(=O)c3c(F)cccc3F)c(F)c12 | CDK9 with cyclin K | enzyme activity | inhibitor | radiometric | 1 µM | remaining activity | 93% |

| SMILES | target | read-out | mode | method | concentration | endpoint | value |
| --- | --- | --- | --- | --- | --- | --- | --- |
| c1ccc(CNc2nc(N3CCOc4ccccc43)nc3c2CCCC3)cc1 | CDK9 | target engagement in cells | inhibitor | chemoproteomics | 20 mM | inhibition | -15.3% |
| CCCOc1ccc([C@H]2[C@H](C(=O)O)[C@@H](c3ccc4c(c3)OCO4)CN2CC(=O)Nc2c(CC)cccc2CC)cc1 | CDK9 | cell-free assay | – | competition with immobilised ligand | 1 µM | remaining binding | 88% |
| CNC(=O)c1cc(Oc2ccc(NC(=O)Nc3ccc(Cl)c(C(F)(F)F)c3)cc2)ccn1 | CDK9 with cyclin T1 | enzyme activity | inhibitor | – | 0.3 µM | inhibition | -4% |
| Cc1ccc(C(=O)Nc2ccc(CN3CCN(C)CC3)c(C(F)(F)F)c2)cc1C#Cc1cnc2cccnn12 | CDK9 | enzyme activity | inhibitor | – | 23.5 nM | remaining activity | 96% |
| CNC(=O)c1ccc(Nc2ncc(C(F)(F)F)c(NCc3nccnc3N(C)S(C)(=O)=O)n2)cc1 | CDK9 | cell-free assay | – | competition with immobilised ligand | 0.1 µM | remaining binding | 86% |
| COc1cc(Nc2cnc(C#N)c(O[C@H](C)CN(C)C)n2)ncc1-c1cnn(C)c1 | CDK9 with cyclin T1 | enzyme activity | inhibitor | radiometric | 1 µM | remaining activity | 84% |
| O=C1NC(=O)c2cc(Nc3ccc(F)cc3)c(Nc3ccc(F)cc3)cc21 | CDK9 with cyclin T1 | cell-free assay | – | – | 0.5 µM | remaining signal | 95.4% |
| CO[C@@H](C)c1c(Nc2ccc([C@H](N(C)C(=O)C3CCS(=O)(=O)CC3)C(F)(F)F)cc2)cnc2cc(Cl)nn12 | CDK9 | cell-free assay | – | competition with immobilised ligand | 1 µM | remaining binding | 85% |
| CS(=O)(=O)Nc1cccc(-c2csc(NC(=O)CSc3nc4nccnc4c(=O)n3CCc3ccccc3)n2)c1 | CDK9 with cyclin K | enzyme activity | inhibitor | – | 10 µM | inhibition | -1% |
| Cc1ccc(NC(=O)c2ccc(CN3CCN(C)CC3)cc2)cc1Nc1nc(-c2cccnc2)cs1 | CDK9 with cyclin T1 | cell-free assay | – | – | 0.5 µM | remaining signal | 99.2% |
| CN1CC(Oc2cnc(C#N)cc2-c2ccn3nc(NC(=O)C4CC4)cc3c2)C1 | CDK9 with cyclin T1 | enzyme activity | inhibitor | – | 1 µM | inhibition | -15% |
| CC(C)(C)c1nc(-c2cccc(NS(=O)(=O)c3c(F)cccc3F)c2F)c(-c2ccnc(N)n2)s1 | CDK9 with cyclin T1 | enzyme activity | inhibitor | radiometric | 1 µM | remaining activity | 106% |
| CCc1ccccc1C(=O)Nc1n[nH]c2c(C)c(F)c(C3C(C#N)=C(C)N(C)C(C)=C3C#N)cc12 | CDK9 | cell-free assay | – | competition with immobilised ligand | 1 µM | remaining binding | 94% |
| COc1cc(-c2cc(-c3ccc(N4CCNCC4)cc3)cnc2C)cc(OC)c1OC | CDK9 with cyclin T1 | enzyme activity | inhibitor | – | 0.1 µM | inhibition | 3% |
| CCC(=O)N[C@@H]1CC[C@H](C(=O)N(C)c2ccc(-c3nc4ccccc4o3)cc2)C1 | CDK9 | cell-free assay | – | competition with immobilised ligand | 1 µM | remaining binding | 100% |
| C#Cc1cccc(Nc2ncnc3cc(OCCOC)c(OCCOC)cc23)c1 | CDK9 with cyclin T1 | cell-free assay | – | – | 0.5 µM | remaining signal | 87.3% |
